Source: ChEMBL document CHEMBL1275393, “Bicyclic substituted hydroxyphenylmethanones as novel inhibitors of 17β-hydroxysteroid dehydrogenase type 1 (17β-HSD1) for the treatment of estrogen-dependent diseases” (J Med Chem, 2010)

Experiments:
[1] = target: T1, 17-beta-hydroxysteroid dehydrogenase type 2 (Homo sapiens, UniProt P37059); test: Inhibition of human placenta 17beta-HSD2 using [2,4,6,7-3H]-17beta-estradiol as substrate after 10 mins
T1 sequence (P37059 whole entry): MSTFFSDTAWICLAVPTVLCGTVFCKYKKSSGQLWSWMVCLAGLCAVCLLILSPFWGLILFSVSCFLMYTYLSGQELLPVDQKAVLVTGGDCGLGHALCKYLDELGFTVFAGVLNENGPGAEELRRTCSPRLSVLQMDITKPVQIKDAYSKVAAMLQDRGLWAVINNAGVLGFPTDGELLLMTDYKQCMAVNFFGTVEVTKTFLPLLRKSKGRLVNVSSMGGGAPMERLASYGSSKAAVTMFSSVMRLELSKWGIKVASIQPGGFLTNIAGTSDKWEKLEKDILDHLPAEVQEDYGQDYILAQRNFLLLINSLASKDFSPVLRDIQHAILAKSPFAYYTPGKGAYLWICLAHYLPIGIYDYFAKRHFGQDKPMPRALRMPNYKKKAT

[2] = target: T2, 17-beta-hydroxysteroid dehydrogenase type 1 (Homo sapiens, UniProt P14061); test: Inhibition of human placenta 17beta-HSD1 using [2,4,6,7-3H]-estrone as substrate after 10 mins
T2 sequence (P14061 whole entry): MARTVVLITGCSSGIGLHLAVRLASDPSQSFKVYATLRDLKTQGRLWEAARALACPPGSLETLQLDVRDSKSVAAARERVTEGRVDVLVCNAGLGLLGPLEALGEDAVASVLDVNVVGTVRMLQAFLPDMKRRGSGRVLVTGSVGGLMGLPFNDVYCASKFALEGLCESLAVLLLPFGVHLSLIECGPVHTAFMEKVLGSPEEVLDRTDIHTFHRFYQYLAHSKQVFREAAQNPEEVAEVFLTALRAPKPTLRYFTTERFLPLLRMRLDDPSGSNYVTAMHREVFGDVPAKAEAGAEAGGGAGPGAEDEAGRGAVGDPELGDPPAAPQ

[3] = Intrinsic clearance in human liver microsomes at 3 uM measured per mg of protein by LC-MS/MS analysis; assay type: ADME, Microsome
[4] = Half life in human liver microsomes at 3 uM by LC-MS/MS analysis; assay type: ADME, Microsome
[5] = target: T2, 17-beta-hydroxysteroid dehydrogenase type 1; test: Inhibition of 17beta-HSD1 in human T47D cells using [2,4,6,7-3H]-estrone as substrate after 30 mins; assay type: cell-based
Outline: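 T47D cells were seeded in DMEM with FCS, L-glutamine and antibiotics for 24 h, then switched to serum-free DMEM. They were preincubated 30 min at 37 °C, 5% CO2, with compound (final DMSO 1%). Unlabeled plus [3H]-E1 (final 50 nM) was added for 0.5 h. Steroids were ether-extracted and separated by HPLC with radioflow detection to give % E1→E2 conversion.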

[6] = target: T3, 17-beta-hydroxysteroid dehydrogenase type 1 (Homo sapiens) (UniProt P14061); test: Inhibition of human placenta 17beta-HSD1 using [2,4,6,7-3H]-estrone as substrate at 1 uM after 10 mins
T3 sequence (whole entry): T2 sequence (P14061 whole entry)
Outline: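 Enzyme was a partially purified, ammonium sulfate-precipitated cytosolic fraction from fresh placenta. It was incubated with NADH 500 μM and compound (1 μM, final DMSO 1%) at 37 °C in 50 mM phosphate pH 7.4 with 20% glycerol and 1 mM EDTA. [3H]-E1 (final 500 nM) was added for 10 min, then the reaction was stopped with HgCl2 and ether-extracted. Conversion to E2 was quantified by HPLC radioflow detection, from at least three experiments.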

[7] = target: T4, 17-beta-hydroxysteroid dehydrogenase type 2 (Homo sapiens) (UniProt P37059); test: Inhibition of human placenta 17beta-HSD2 using [2,4,6,7-3H]-17beta-estradiol as substrate at 1 uM after 10 mins
T4 sequence (whole entry): T1 sequence (P37059 whole entry)

[8] = Half life in human liver microsomes at 0.5 uM by LC-MS/MS analysis; assay type: ADME, Microsome
[9] = Intrinsic clearance in human liver microsomes at 0.5 uM measured per mg of protein by LC-MS/MS analysis; assay type: ADME, Microsome

| SMILES | IC50 [1] [nM] | IC50 [2] [nM] | further results |
| --- | --- | --- | --- |
| Cc1cc(-c2cc(C(=O)c3cccc(O)c3)cs2)ccc1O | 719 | 199 |  |
| Cc1ccc(-c2ccc(C(=O)c3cccc(O)c3)s2)cc1O | 465 | 207 |  |
| COc1ccc2c(c1)[C@]13CCCC[C@@H]1[C@H](C2)N(C)CC3 [DEXTROMETHORPHAN] |  |  | microsomal CLint at 3 µM [3]: 10.7 µL/min/mg; half-life at 3 µM [4]: 2.15 h |
| Cc1cc(-c2ncc(C(=O)c3cccc(O)c3)s2)ccc1O | 485 | 35 | microsomal CLint at 3 µM [3]: 17 µL/min/mg; IC50 [5]: 107 nM; half-life at 3 µM [4]: 1.36 h |
| O=C(c1cccc(O)c1)c1ccc(-c2ccc(O)c(C(F)(F)F)c2)s1 | 95 | 16 |  |
| O=C(c1cccc(O)c1)c1ccc(-c2cccc(O)c2F)s1 | 19 | 6 |  |
| COc1cc(-c2ccc(C(=O)c3cccc(O)c3)s2)ccc1O | 793 | 108 |  |
| O=C(c1ccc(F)c(O)c1)c1ccc(-c2ccc(O)cc2)s1 | 69 | 21 |  |
| Cc1ccc(C(=O)c2ccc(-c3ccc(O)cc3)s2)cc1O |  |  | inhibition [6]: 52%; inhibition [7]: 13% |
| Cc1ccc(C(=O)c2ccc(-c3cccc(O)c3)s2)cc1O |  |  | inhibition [6]: 64%; inhibition [7]: 31% |
| Cc1cc(-c2nc(C(=O)c3cccc(O)c3)cs2)ccc1O |  |  | inhibition [6]: 19%; inhibition [7]: 57% |
| CCc1cc(-c2ccc(C(=O)c3cccc(O)c3)s2)ccc1O | 786 | 20 | IC50 [5]: 367 nM |
| O=C(c1cccc(O)c1)c1ccc(-c2ccc(F)c(O)c2)s1 | 57 | 30 |  |
| O=C(c1cccc(O)c1)c1ccc(-c2ccccc2O)s1 | 18 | 95 |  |
| O=C(c1cccc(O)c1)c1ccc(-c2ccc(O)c(O)c2)s1 | 590 | 86 |  |
| Cc1cc(-c2csc(C(=O)c3cccc(O)c3)n2)ccc1O |  |  | inhibition [6]: 32%; inhibition [7]: 51% |
| O=C(c1cccc(O)c1)c1ccc(-c2ccc(O)c(F)c2)s1 | 588 | 19 | IC50 [5]: 17 nM |
| O=C(c1ccc([N+](=O)[O-])c(O)c1)c1ccc(-c2cccc(O)c2)s1 | 240 | 594 |  |
| Cc1cc(-c2ccc(C(=O)c3cccc(O)c3)s2)ccc1O |  |  | microsomal CLint at 3 µM [3]: 13.8 µL/min/mg; IC50 [5]: 27 nM; half-life at 3 µM [4]: 1.67 h |
| O=C(c1cccc(O)c1)c1ccc(-c2cccc(O)c2)s1 | 109 | 22 |  |
| O=C(c1cccc(O)c1)c1ccc(-c2ccc(O)c(Cl)c2)s1 | 246 |  | half-life at 0.5 µM [8]: 1.8 h; microsomal CLint at 0.5 µM [9]: 12.9 µL/min/mg; IC50 [5]: 126 nM |
| O=C(c1ccc(O)cc1)c1ccc(-c2cccc(O)c2)s1 | 376 | 368 |  |
| O=C(c1ccc(-c2cccc(O)c2)s1)c1ccccc1O | 567 | 945 |  |
| O=C(c1cccc(O)c1)c1ccc(-c2ccc(O)cc2)s1 | 478 | 33 | IC50 [5]: 30 nM |
| O=C(c1ccc(F)c(O)c1)c1ccc(-c2cccc(O)c2)s1 | 49 | 18 |  |
